Source: ChEMBL document CHEMBL3244044, “Synthesis and antitumor activity of halogen-substituted 4-(3,3-dimethyl-1-triazeno)quinolines” (J Med Chem, 1978)

Assays:
P388 [1] = assay: Antitumor activity against mouse P388 cells allografted mouse assessed as host survival at 40 mg/kg, ip qd for 9 days relative to control; type: functional; details: route intraperitoneal
Outline: (§1)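 NCI protocol: groups of five to ten mice inoculated ip with approximately 10^6 P-388 or L1210 cells. Drug given over a range of dose levels starting 24 h after implantation, once daily for 9 consecutive days. Survival expressed as %T/C = (average survival of treated)/(average survival of control) × 100.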

P388 [2] = assay: Antitumor activity against mouse P388 cells allografted mouse assessed as host survival at 20 mg/kg, ip qd for 9 days relative to control; type: functional; details: route intraperitoneal; outline: as §1
Mus musculus [3] = assay: Toxicity in mouse L1210 cells allografted mouse at 60 mg/kg, ip qd for 9 days; type: organism-based; set-up: dose 60 mg/kg, route intraperitoneal; details: in vivo, 216 h
Outline: (§2)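 Groups of five to ten mice were inoculated ip with about 10^6 L1210 cells and dosed once daily for 9 consecutive days beginning 24 h post-implantation. Toxicity was taken as the average body weight change at the end of drug treatment.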

Mus musculus [4] = assay: Toxicity in mouse P388 cells allografted mouse at 20 mg/kg, ip qd for 9 days; type: organism-based; set-up: dose 20 mg/kg, route intraperitoneal; details: in vivo, 216 h
Outline: (§3)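 NCI protocol. Groups of five to ten mice were inoculated intraperitoneally with about 10^6 tumor cells. Drug was given ip once daily for 9 consecutive days, starting 24 h after tumor implantation, over a range of dose levels. Toxicity was read as the average body weight change at the end of drug treatment.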

L1210 [5] = assay: Antitumor activity against mouse L1210 cells allografted mouse assessed as host survival at 50 mg/kg, ip qd for 9 days relative to control; type: functional; details: route intraperitoneal; outline: as §1
L1210 [6] = assay: Antitumor activity against mouse L1210 cells allografted mouse assessed as host survival at 60 mg/kg, ip qd for 9 days relative to control; type: functional; details: route intraperitoneal; outline: as §1
Mus musculus [7] = assay: Toxicity in mouse P388 cells allografted mouse at 40 mg/kg, ip qd for 9 days; type: organism-based; set-up: dose 40 mg/kg, route intraperitoneal; details: in vivo, 216 h; outline: as §3
Mus musculus [8] = assay: Toxicity in mouse L1210 cells allografted mouse at 50 mg/kg, ip qd for 9 days; type: organism-based; set-up: dose 50 mg/kg, route intraperitoneal; details: in vivo, 216 h; outline: as §2
P388 [9] = assay: Antitumor activity against mouse P388 cells allografted mouse assessed as host survival at 60 mg/kg, ip qd for 9 days relative to control; type: functional; details: route intraperitoneal; outline: as §1
Mus musculus [10] = assay: Toxicity in mouse P388 cells allografted mouse at 60 mg/kg, ip qd for 9 days; type: organism-based; set-up: dose 60 mg/kg, route intraperitoneal; details: in vivo, 216 h; outline: as §3
P388 [11] = assay: Antitumor activity against mouse P388 cells allografted mouse assessed as host survival at 90 mg/kg, ip qd for 9 days relative to control; type: functional; details: route intraperitoneal; outline: as §1
P388 [12] = assay: Antitumor activity against mouse P388 cells allografted mouse assessed as host survival at 80 mg/kg, ip qd for 9 days relative to control; type: functional; details: route intraperitoneal; outline: as §1
Mus musculus [13] = assay: Toxicity in mouse P388 cells allografted mouse at 90 mg/kg, ip qd for 9 days; type: organism-based; set-up: dose 90 mg/kg, route intraperitoneal; details: in vivo, 216 h; outline: as §3
L1210 [14] = assay: Antitumor activity against mouse L1210 cells allografted mouse assessed as host survival at 70 mg/kg, ip qd for 9 days relative to control; type: functional; details: route intraperitoneal; outline: as §1
Mus musculus [15] = assay: Toxicity in mouse B16 cells allografted mouse at 116.7 mg/kg, ip qd for 9 days; type: organism-based; set-up: dose 116.7 mg/kg, route intraperitoneal; details: in vivo, 216 h
Outline: (§4)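 Mice bearing B16 melanoma, dosed ip once daily for 9 days from 24 h after tumor implantation. Toxicity is recorded as the average body weight change at the end of drug treatment.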

L1210 [16] = assay: Antitumor activity against mouse L1210 cells allografted mouse assessed as host survival at 90 mg/kg, ip qd for 9 days relative to control; type: functional; details: route intraperitoneal; outline: as §1
Mus musculus [17] = assay: Toxicity in mouse B16 cells allografted mouse at 70 mg/kg, ip qd for 9 days; type: organism-based; set-up: dose 70 mg/kg, route intraperitoneal; details: in vivo, 216 h; outline: as §4
Mus musculus [18] = assay: Toxicity in mouse L1210 cells allografted mouse at 90 mg/kg, ip qd for 9 days; type: organism-based; set-up: dose 90 mg/kg, route intraperitoneal; details: in vivo, 216 h; outline: as §3
Mus musculus [19] = assay: Toxicity in mouse P388 cells allografted mouse at 70 mg/kg, ip qd for 9 days; type: organism-based; set-up: dose 70 mg/kg, route intraperitoneal; details: in vivo, 216 h; outline: as §3
L1210 [20] = assay: Antitumor activity against mouse L1210 cells allografted mouse assessed as host survival at 80 mg/kg, ip qd for 9 days relative to control; type: functional; details: route intraperitoneal; outline: as §1
P388 [21] = assay: Antitumor activity against mouse P388 cells allografted mouse assessed as host survival at 70 mg/kg, ip qd for 9 days relative to control; type: functional; details: route intraperitoneal; outline: as §1
Mus musculus [22] = assay: Toxicity in mouse B16 cells allografted mouse at 42 mg/kg, ip qd for 9 days; type: organism-based; set-up: dose 42 mg/kg, route intraperitoneal; details: in vivo, 216 h; outline: as §4
Mus musculus [23] = assay: Toxicity in mouse L1210 cells allografted mouse at 80 mg/kg, ip qd for 9 days; type: organism-based; set-up: dose 80 mg/kg, route intraperitoneal; details: in vivo, 216 h; outline: as §3
Mus musculus [24] = assay: Toxicity in mouse L1210 cells allografted mouse at 70 mg/kg, ip qd for 9 days; type: organism-based; set-up: dose 70 mg/kg, route intraperitoneal; details: in vivo, 216 h; outline: as §2
B16 [25] = assay: Antitumor activity against mouse B16 cells allografted mouse assessed as host survival at 70 mg/kg, ip qd for 9 days relative to control; type: functional; details: route intraperitoneal
Outline: (§5)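 B16 melanoma-bearing mice given drug ip once daily for 9 days, starting 24 h after tumor implantation. Read-out is average survival in days, expressed as %T/C = (average survival of treated mice)/(average survival of control mice) × 100.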

Mus musculus [26] = assay: Toxicity in mouse P388 cells allografted mouse at 80 mg/kg, ip qd for 9 days; type: organism-based; set-up: dose 80 mg/kg, route intraperitoneal; details: in vivo, 216 h; outline: as §3
B16 [27] = assay: Antitumor activity against mouse B16 cells allografted mouse assessed as host survival at 42 mg/kg, ip qd for 9 days relative to control; type: functional; details: route intraperitoneal; outline: as §5
B16 [28] = assay: Antitumor activity against mouse B16 cells allografted mouse assessed as host survival at 116.7 mg/kg, ip qd for 9 days relative to control; type: functional; details: route intraperitoneal; outline: as §5
B16 [29] = assay: Antitumor activity against mouse B16 cells allografted mouse assessed as host survival at 216 mg/kg, ip qd for 9 days relative to control; type: functional; details: route intraperitoneal; outline: as §5
L1210 [30] = assay: Antitumor activity against mouse L1210 cells allografted mouse assessed as host survival at 100 mg/kg, ip qd for 9 days relative to control; type: functional; details: route intraperitoneal; outline: as §1
B16 [31] = assay: Antitumor activity against mouse B16 cells allografted mouse assessed as host survival at 360 mg/kg, ip qd for 9 days relative to control; type: functional; details: route intraperitoneal; outline: as §5
Mus musculus [32] = assay: Toxicity in mouse B16 cells allografted mouse at 216 mg/kg, ip qd for 9 days; type: organism-based; set-up: dose 216 mg/kg, route intraperitoneal; details: in vivo, 216 h; outline: as §4
P388 [33] = assay: Antitumor activity against mouse P388 cells allografted mouse assessed as host survival at 100 mg/kg, ip qd for 9 days relative to control; type: functional; details: route intraperitoneal; outline: as §1
[34] = Binding affinity to synthetic melanin at 5.8 mg/100 mL after 15 mins by UV-spectroscopic analysis; type: physicochemical; details: 0.25 h
Outline: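 Synthetic melanin was made from DL-Dopa with tyrosinase in 0.1 M phosphate pH 6.6 at 37 °C for 4 h. Melanin suspension (1.1 mg dry weight) was mixed with phosphate buffer (0.05 M, pH 6.4, 5% Me2SO), water, and 1 mL of drug solution (5.8 mg/100 mL). The mixture was shaken 15 min at room temperature and filtered. Unbound drug in the filtrate was measured by UV against a drug-free blank.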

B16 [35] = assay: Antitumor activity against mouse B16 cells allografted mouse assessed as host survival at 130 mg/kg, ip qd for 9 days relative to control; type: functional; details: route intraperitoneal; outline: as §5
Mus musculus [36] = assay: Toxicity in mouse B16 cells allografted mouse at 360 mg/kg, ip qd for 9 days; type: organism-based; set-up: dose 360 mg/kg, route intraperitoneal; details: in vivo, 216 h; outline: as §4
Mus musculus [37] = assay: Toxicity in mouse B16 cells allografted mouse at 130 mg/kg, ip qd for 9 days; type: organism-based; set-up: dose 130 mg/kg, route intraperitoneal; details: in vivo, 216 h; outline: as §4

SMILES: CN(C)/N=N\c1ccnc2cc(I)ccc12
- T/C (P388 [1]): 130%
- T/C (P388 [2]): 117%
- Activity (Mus musculus [3]): 2.9%
- Activity (Mus musculus [4]): 10.8%
- T/C (L1210 [5]): 107%
- T/C (L1210 [6]): 131%
- Activity (Mus musculus [7]): 5.7%
- Activity (Mus musculus [8]): 4.9%
- T/C (P388 [9]): 127%
- Activity (Mus musculus [10]): -5.2%

SMILES: CN(C)/N=N\c1ccnc2c(I)cccc12
- T/C (P388 [11]): 116%
- T/C (P388 [12]): 120%
- Activity (Mus musculus [13]): -1.6%
- T/C (L1210 [14]): 127%
- Activity (Mus musculus [15]): -4.6%
- T/C (L1210 [16]): 139%
- Activity (Mus musculus [17]): -1.5%
- Activity (Mus musculus [18]): -7%
- Activity (Mus musculus [19]): 8.2%
- T/C (L1210 [20]): 129%
- T/C (P388 [21]): 120%
- Activity (Mus musculus [22]): -1.3%
- Activity (Mus musculus [23]): -6.9%
- Activity (Mus musculus [24]): 7.7%
- Survival (B16 [25]): 20.8 days
- T/C (B16 [25]): 99%
- Activity (Mus musculus [26]): -2.4%
- Survival (B16 [27]): 20 days
- T/C (B16 [27]): 97%
- Survival (B16 [28]): 19.3 days
- T/C (B16 [28]): 92%

SMILES: CN(C)/N=N/c1[nH]cnc1C(N)=O [DACARBAZINE]
- Survival (B16 [29]): 22.8 days
- T/C (B16 [29]): 109%
- T/C (L1210 [30]): 167%
- Survival (B16 [31]): 16 days
- T/C (B16 [31]): 76%
- Activity (Mus musculus [32]): -3.2%
- T/C (P388 [33]): 150%
- Activity [34]: 19.3%
- Survival (B16 [35]): 22 days
- T/C (B16 [35]): 105%
- Activity (Mus musculus [36]): -3%
- Activity (Mus musculus [37]): -2.9%
